# What was measured:
# BaF3 [1] = assay: Induction of cell cycle arrest in mouse BaF3 cells harbouring JAK2 […] mutant assessed as accumulation of cells at G2/M phase at 4 nM incubated for 24 hrs by propidium iodide staining based flow cytometry analysis (reference value: 9.34 %); format: functional
# BaF3 [2] = assay: Induction of apoptosis in mouse BaF3 cells harbouring JAK2 V617F mutant assessed as necrotic cells at 40 nM incubated for 24 hrs by Annexin V / propidium iodide staining based flow cytometry analysis (reference value: 0.64 %); format: functional
# Summary of the method: (§1)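 Ba/F3 JAK2V617F cells exposed to compound at 20, 40, 80, 160 and 320 nM, then analysed for apoptosis by flow cytometry. Significance vs control by Dunnett's t test.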
# BaF3 [3] = assay: Induction of cell cycle arrest in mouse BaF3 cells harbouring JAK2 […] mutant assessed as accumulation of cells at G2/M phase at 2 nM incubated for 24 hrs by propidium iodide staining based flow cytometry analysis (reference value: 9.34 %); format: functional
# BaF3 [4] = assay: Induction of cell cycle arrest in mouse BaF3 cells harbouring JAK2 […] mutant assessed as accumulation of cells at S phase at 2 nM incubated for 24 hrs by propidium iodide staining based flow cytometry analysis (reference value: 33.80 %); format: functional
# BaF3 [5] = assay: Induction of apoptosis in mouse BaF3 cells harbouring JAK2 V617F mutant assessed as viable cells at 320 nM incubated for 24 hrs by Annexin V / propidium iodide staining based flow cytometry analysis (reference value: 72.8 %); format: functional; conditions: read-out: Activity; summary of the method: as §1
# BaF3 [6] = assay: Induction of cell cycle arrest in mouse BaF3 cells harbouring JAK2 […] mutant assessed as accumulation of cells at S phase at 4 nM incubated for 24 hrs by propidium iodide staining based flow cytometry analysis (reference value: 33.80 %); format: functional
# BaF3 [7] = assay: Induction of cell cycle arrest in mouse BaF3 cells harbouring JAK2 […] mutant assessed as accumulation of cells at G2/M phase at 0.5 nM incubated for 24 hrs by propidium iodide staining based flow cytometry analysis (reference value: 9.34 %); format: functional
# [8] = Selectivity ratio of IC50 for TYK2 (unknown origin) to IC50 for JAK2 (unknown origin)
# [9] = Metabolic stability in human liver microsomes assessed as half life; format: ADME, Microsome
# BaF3 [10] = assay: Induction of cell cycle arrest in mouse BaF3 cells harbouring JAK2 […] mutant assessed as accumulation of cells at G2/M phase at 8 nM incubated for 24 hrs by propidium iodide staining based flow cytometry analysis (reference value: 9.34 %); format: functional
# BaF3 [11] = assay: Induction of cell cycle arrest in mouse BaF3 cells harbouring JAK2 […] mutant assessed as accumulation of cells at G0/G1 phase at 8 nM incubated for 24 hrs by propidium iodide staining based flow cytometry analysis (reference value: 56.85 %); format: functional
# [12] = Selectivity ratio of IC50 for JAK3 (unknown origin) to IC50 for JAK2 (unknown origin)
# BaF3 [13] = assay: Induction of apoptosis in mouse BaF3 cells harbouring JAK2 V617F mutant assessed as necrotic cells at 320 nM incubated for 24 hrs by Annexin V / propidium iodide staining based flow cytometry analysis (reference value: 0.64 %); format: functional; summary of the method: as §1
# BaF3 [14] = assay: Induction of apoptosis in mouse BaF3 cells harbouring JAK2 V617F mutant assessed as early apoptotic cells at 80 nM incubated for 24 hrs by Annexin V / propidium iodide staining based flow cytometry analysis (reference value: 14.4 %); format: functional; summary of the method: as §1
# BaF3 [15] = assay: Induction of cell cycle arrest in mouse BaF3 cells harbouring JAK2 […] mutant assessed as accumulation of cells at S phase at 0.5 nM incubated for 24 hrs by propidium iodide staining based flow cytometry analysis (reference value: 33.80 %); format: functional
# BaF3 [16] = assay: Induction of apoptosis in mouse BaF3 cells harbouring JAK2 V617F mutant assessed as late apoptotic cells at 20 nM incubated for 24 hrs by Annexin V / propidium iodide staining based flow cytometry analysis (reference value: 12.2 %); format: functional; summary of the method: as §1
# BaF3 [17] = assay: Induction of apoptosis in mouse BaF3 cells harbouring JAK2 V617F mutant assessed as late apoptotic cells at 160 nM incubated for 24 hrs by Annexin V / propidium iodide staining based flow cytometry analysis (reference value: 12.2 %); format: functional; summary of the method: as §1
# BaF3 [18] = assay: Induction of cell cycle arrest in mouse BaF3 cells harbouring JAK2 […] mutant assessed as accumulation of cells at G2/M phase at 16 nM incubated for 24 hrs by propidium iodide staining based flow cytometry analysis (reference value: 9.34 %); format: functional
# BaF3 [19] = assay: Induction of apoptosis in mouse BaF3 cells harbouring JAK2 V617F mutant assessed as viable cells at 20 nM incubated for 24 hrs by Annexin V / propidium iodide staining based flow cytometry analysis (reference value: 72.8 %); format: functional; conditions: read-out: Activity; summary of the method: as §1
# [20] = Selectivity ratio of IC50 for FLT3 (unknown origin) to IC50 for JAK2 (unknown origin)
# BaF3 [21] = assay: Induction of apoptosis in mouse BaF3 cells harbouring JAK2 V617F mutant assessed as late apoptotic cells at 320 nM incubated for 24 hrs by Annexin V / propidium iodide staining based flow cytometry analysis (reference value: 12.2 %); format: functional; summary of the method: as §1
# BaF3 [22] = assay: Induction of apoptosis in mouse BaF3 cells harbouring JAK2 V617F mutant assessed as viable cells at 80 nM incubated for 24 hrs by Annexin V / propidium iodide staining based flow cytometry analysis (reference value: 72.8 %); format: functional; conditions: read-out: Activity; summary of the method: as §1
# BaF3 [23] = assay: Induction of apoptosis in mouse BaF3 cells harbouring JAK2 V617F mutant assessed as necrotic cells at 160 nM incubated for 24 hrs by Annexin V / propidium iodide staining based flow cytometry analysis (reference value: 0.64 %); format: functional; summary of the method: as §1
# BaF3 [24] = assay: Induction of apoptosis in mouse BaF3 cells harbouring JAK2 V617F mutant assessed as necrotic cells at 20 nM incubated for 24 hrs by Annexin V / propidium iodide staining based flow cytometry analysis (reference value: 0.64 %); format: functional; summary of the method: as §1
# BaF3 [25] = assay: Induction of apoptosis in mouse BaF3 cells harbouring JAK2 V617F mutant assessed as necrotic cells at 80 nM incubated for 24 hrs by Annexin V / propidium iodide staining based flow cytometry analysis (reference value: 0.64 %); format: functional; summary of the method: as §1
# BaF3 [26] = assay: Induction of cell cycle arrest in mouse BaF3 cells harbouring JAK2 […] mutant assessed as accumulation of cells at G0/G1 phase at 0.5 nM incubated for 24 hrs by propidium iodide staining based flow cytometry analysis (reference value: 56.85 %); format: functional
# BaF3 [27] = assay: Induction of apoptosis in mouse BaF3 cells harbouring JAK2 V617F mutant assessed as viable cells at 160 nM incubated for 24 hrs by Annexin V / propidium iodide staining based flow cytometry analysis (reference value: 72.8 %); format: functional; conditions: read-out: Activity; summary of the method: as §1
# [28] = target: Tyrosine-protein kinase JAK2 (Mus musculus, UniProt Q62120, V617F); assay: Inhibition of JAK2 V617F mutant in mouse BaF3 cells; format: cell-based
# Sequence of Tyrosine-protein kinase JAK2 (Q62120 as listed by the source V617F): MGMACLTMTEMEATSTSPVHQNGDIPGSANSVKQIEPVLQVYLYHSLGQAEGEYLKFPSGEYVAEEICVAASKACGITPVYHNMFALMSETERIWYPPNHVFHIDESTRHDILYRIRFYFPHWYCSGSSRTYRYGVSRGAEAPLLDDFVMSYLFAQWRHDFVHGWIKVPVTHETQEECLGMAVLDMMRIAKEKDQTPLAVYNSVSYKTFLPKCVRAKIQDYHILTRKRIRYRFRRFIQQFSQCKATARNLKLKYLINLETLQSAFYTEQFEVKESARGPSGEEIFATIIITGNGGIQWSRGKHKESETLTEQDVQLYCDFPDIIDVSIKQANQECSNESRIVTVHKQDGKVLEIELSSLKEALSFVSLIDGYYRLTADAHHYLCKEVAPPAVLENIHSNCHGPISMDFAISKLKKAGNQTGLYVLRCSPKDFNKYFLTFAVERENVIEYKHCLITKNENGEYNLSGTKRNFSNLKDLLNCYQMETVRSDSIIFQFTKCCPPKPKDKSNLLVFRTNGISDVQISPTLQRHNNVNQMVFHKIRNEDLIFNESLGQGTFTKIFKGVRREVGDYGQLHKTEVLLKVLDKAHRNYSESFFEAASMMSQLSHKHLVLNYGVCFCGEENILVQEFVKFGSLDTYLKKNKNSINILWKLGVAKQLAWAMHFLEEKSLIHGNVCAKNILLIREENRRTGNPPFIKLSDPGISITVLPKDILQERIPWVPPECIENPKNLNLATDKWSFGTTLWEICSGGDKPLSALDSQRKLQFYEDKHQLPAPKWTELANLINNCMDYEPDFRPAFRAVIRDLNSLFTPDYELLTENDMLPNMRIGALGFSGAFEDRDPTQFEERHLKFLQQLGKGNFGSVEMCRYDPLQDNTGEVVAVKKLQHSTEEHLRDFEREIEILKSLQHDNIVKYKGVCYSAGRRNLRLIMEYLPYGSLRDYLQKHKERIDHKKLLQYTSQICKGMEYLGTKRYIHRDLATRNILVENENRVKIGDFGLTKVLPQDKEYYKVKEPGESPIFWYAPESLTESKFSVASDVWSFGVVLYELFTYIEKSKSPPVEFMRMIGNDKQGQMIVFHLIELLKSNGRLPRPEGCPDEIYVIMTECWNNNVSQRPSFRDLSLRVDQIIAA
# Summary of the method: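 Cell proliferation assay. IC50 is the concentration that inhibits proliferation by 50%, taken from dose–response curves. Mean ± SEM of at least three independent experiments.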
# BaF3 [29] = assay: Induction of cell cycle arrest in mouse BaF3 cells harbouring JAK2 […] mutant assessed as accumulation of cells at S phase at 8 nM incubated for 24 hrs by propidium iodide staining based flow cytometry analysis (reference value: 33.80 %); format: functional
Ratio IC50 [8],half-life [9] [min],Ratio IC50 [12],Ratio IC50 [20],SMILES,Activity (BaF3 [1]) [%],Activity (BaF3 [2]) [%],Activity (BaF3 [3]) [%],Activity (BaF3 [4]) [%],viability at 0.32 µM (BaF3 [5]) [%],Activity (BaF3 [6]) [%],Activity (BaF3 [7]) [%],Activity (BaF3 [10]) [%],Activity (BaF3 [11]) [%],Activity (BaF3 [13]) [%],Activity (BaF3 [14]) [%],Activity (BaF3 [15]) [%],Activity (BaF3 [16]) [%],Activity (BaF3 [17]) [%],Activity (BaF3 [18]) [%],viability at 0.02 µM (BaF3 [19]) [%],also measured
25,54.6,31,20.7,Cc1cnc(Nc2ccc3c(c2)CCN(C(=O)/C=C/CN(C)C)C3)nc1-c1cnn(C(C)C)c1,9.33,0.89,15.52,27.94,14.3,33.33,9.64,8.98,58.82,3.48,33.2,34.4,12,30.7,8.95,68.6,Activity (BaF3 [21]): 35.2%; viability at 0.08 µM (BaF3 [22]): 38.8%; Activity (BaF3 [23]): 1.89%; Activity (BaF3 [24]): 1.04%; Activity (BaF3 [25]): 2.64%; Activity (BaF3 [26]): 55.96%; viability at 0.16 µM (BaF3 [27]): 19.4%; IC50 ([28]; baf3): 0.041 µM; Activity (BaF3 [29]): 32.2%
41.2,> 120,54.6,93.4,C=CS(=O)(=O)NCc1ccc(Nc2ncc(C)c(-c3cnn(C(C)C)c3)n2)cc1,7.62,3.27,8.29,30.58,24.5,29.44,9.03,8.38,63.86,4.33,35.7,31.74,20,35.8,9.93,53.7,Activity (BaF3 [21]): 40.1%; viability at 0.08 µM (BaF3 [22]): 22.3%; Activity (BaF3 [23]): 3.8%; Activity (BaF3 [24]): 1.61%; Activity (BaF3 [25]): 3.39%; Activity (BaF3 [26]): 59.23%; viability at 0.16 µM (BaF3 [27]): 22.9%; IC50 [28]: 0.0253 µM; Activity (BaF3 [29]): 27.77%

# Source: ChEMBL document CHEMBL5325511, “Discovery of N-(4-(Aminomethyl)phenyl)-5-methylpyrimidin-2-amine Derivatives as Potent and Selective JAK2 Inhibitors” (ACS Med Chem Lett, 2023)
